From ChEMBL document CHEMBL1671796, “Development of non-peptide ligands of growth factor receptor-bound protein 2-SRC homology 2 domain using molecular modeling and NMR spectroscopy” (J Med Chem, 2011)
pIC50: −log10 of the molar value. The source made the active and inactive calls. The rule behind the calls is not given here.

Tests used:
[1] = molecular target: T1, Growth factor receptor-bound protein 2 (Homo sapiens, UniProt P62993); test: Displacement of biotin-Ahx-PSpYVNVQN from Grb2-SH2 at 5 mM by competition binding assay
Target sequence in this assay (P62993 whole entry, looked up): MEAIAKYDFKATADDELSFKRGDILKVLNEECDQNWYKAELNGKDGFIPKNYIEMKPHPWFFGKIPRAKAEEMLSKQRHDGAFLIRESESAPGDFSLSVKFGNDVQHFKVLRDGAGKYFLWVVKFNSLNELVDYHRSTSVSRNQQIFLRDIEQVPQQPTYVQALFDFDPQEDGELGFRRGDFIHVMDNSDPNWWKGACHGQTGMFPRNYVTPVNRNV

[2] = molecular target: T1, Growth factor receptor-bound protein 2; test: Displacement of biotin-Ahx-PSpYVNVQN from Grb2-SH2 by competition binding assay
Target sequence in this assay (P62993 whole entry): as the sequence (P62993 whole entry, looked up) above

MCF7 [3] = test: Cytotoxicity against HER2-negative human MCF7 cells after 24 hrs by MTT assay; type: functional, cell-based
Summary of the method: (§1)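 Human breast cancer cells tested at 50 and 100 μM: HER2-positive MCF7 and HER2-negative MCF7 and MDA-231. N1 fibroblasts were run alongside at the same two concentrations.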

MCF7 [4] = test: Cytotoxicity against HER2-positive human MCF7 cells after 24 hrs by MTT assay; type: functional, cell-based; settings: MCF7, 24 h; summary of the method: as §1
MDA-MB-231 = test: Cytotoxicity against HER2-negative human MDA231 cells after 24 hrs by MTT assay; type: functional, cell-based; summary of the method: as §1
[5] = molecular target: T1, Growth factor receptor-bound protein 2; test: Inhibition of HER2-Grb2 interaction in HER2-positive human MCF7 cells assessed as decrease in interaction at 50 uM by immunoblotting; type: cell-based; parameters: scale not given: the % may be the effect or the level left
Target sequence in this assay (P62993 whole entry, looked up): as above

`CCCC(=O)N[C@@H](Cc1ccc(OP(=O)(O)O)cc1)C(=O)NCCCN1CCCC1=O` was tested, and the inhibition [1] was less than 10%.

In the case of `CCCC(=O)N[C@@H](Cc1ccc(OP(=O)(O)O)cc1)C(=O)NCCN1CCNC1=O`, the pIC50 [2] was 2.88.

In the case of `CC(=O)N[C@@H](Cc1ccc(OP(=O)(O)O)cc1)C(=O)NC1(CCN2CCCNC2=O)CCCCC1`, the Activity (MCF7 [3]) was “inactive”, the pIC50 [2] was 4.25 and the pIC50 (MCF7 [4]) was 4.00. The Activity (MDA-MB-231) was “inactive” and the Activity [5] was 30%.

`CCCC(=O)N[C@@H](Cc1ccc(OP(=O)(O)O)cc1)C(=O)NCCCN1CCCNC1=O` showed a pIC50 [2] of 3.50.

Work on `O=C(N[C@@H](Cc1ccc(OP(=O)(O)O)cc1)C(=O)NCCN1CCNC1=O)c1ccccc1` yielded an inhibition [1] of less than 10%.

With `CC(=O)NC(Cc1ccc(OP(=O)(O)O)cc1)C(=O)NCCCN1CCCNC1=O` (racemic) the pIC50 [2] was 2.64.

With `O=C(O)C[C@@H](Cc1ccc(CP(=O)(O)O)cc1)C(=O)NC1(C(=O)N[C@@H](CC(=O)O)C(=O)NCCCc2cccc3ccccc23)CCCCC1` the pIC50 [2] was 8.10.

With `CC(=O)N[C@@H](Cc1ccc(OP(=O)(O)O)cc1)C(=O)NCCc1cnc[nH]1` the inhibition [1] was less than 10%.

Compound `CC(=O)N[C@@H](Cc1ccc(OP(=O)(O)O)cc1)C(=O)NCCCN1CCCNC1=O` has a pIC50 [2] of 3.76.

`O=C(N[C@@H](Cc1ccc(OP(=O)(O)O)cc1)C(=O)NCCCN1CCCC1=O)c1ccccc1` gave an inhibition [1] of less than 10%.

In the case of `CC(=O)N[C@@H](Cc1ccc(OP(=O)(O)O)cc1)C(=O)NCCN1CCNC1=O`, the inhibition [1] was less than 10%.

Compound `CC(=O)N[C@H](Cc1ccc(OP(=O)(O)O)cc1)C(=O)NCCCN1CCCNC1=O` has an inhibition [1] of less than 10%.

With `CC(=O)N[C@@H](Cc1ccc(OP(=O)(O)O)cc1)C(=O)NCCCN1CCCC1=O` the inhibition [1] was less than 10%.

`O=C(N[C@@H](Cc1ccc(OP(=O)(O)O)cc1)C(=O)NCCCN1CCCNC1=O)c1ccccc1` showed an inhibition [1] of less than 10%.
